Measurements reported in ChEMBL document CHEMBL4024790 (J Med Chem, 2018).
Each block holds one compound with its values, some of them ahead of it.

Tests used:
[1] = Apparent intrinsic clearance in human liver microsomes; assay type: ADME, microsome; conditions: read-out: CLH(app)
Liver [2] = assay: Drug level in human liver microsomes treated with 4-(azetidin-1-yl)-7-methyl-5-(1-methyl-5-(5-(trifluoromethyl)pyridin-2-yl)-1H-pyrazol-4-yl)imidazo[1,5-f][1,2,4]triazine at 1 to 50 uM after 1 hr by LC-MS/MS analysis; assay type: ADME, microsome
Method in brief: (§1)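 Rat, dog or human liver microsomes or hepatocytes (P450 0.35–0.5 µM final) incubated with compound at 1, 10 or 50 µM in 100 mM phosphate buffer with 1 mM NADP regenerating system, 37°C for 1 h; quenched with 4 volumes acetonitrile, centrifuged, supernatant evaporated, reconstituted in 5% aqueous acetonitrile and analysed by reversed-phase LC.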

Liver [3] = assay: Drug level in rat liver microsomes treated with 4-(azetidin-1-yl)-7-methyl-5-(1-methyl-5-(5-(trifluoromethyl)pyridin-2-yl)-1H-pyrazol-4-yl)imidazo[1,5-f][1,2,4]triazine at 1 to 50 uM after 1 hr by LC-MS/MS analysis; assay type: ADME, microsome; method in brief: as §1
Liver [4] = assay: Drug level in dog liver microsomes treated with 4-(azetidin-1-yl)-7-methyl-5-(1-methyl-5-(5-(trifluoromethyl)pyridin-2-yl)-1H-pyrazol-4-yl)imidazo[1,5-f][1,2,4]triazine at 1 to 50 uM after 1 hr by LC-MS/MS analysis; assay type: ADME, Canis lupus familiaris, microsome; method in brief: as §1
[5] = Drug level in dog hepatocytes treated with 4-(azetidin-1-yl)-7-methyl-5-(1-methyl-5-(5-(trifluoromethyl)pyridin-2-yl)-1H-pyrazol-4-yl)imidazo[1,5-f][1,2,4]triazine at 1 to 50 uM after 1 hr by LC-MS/MS analysis; assay type: ADME, cell-based, Canis lupus familiaris, Hepatocyte; method in brief: as §1
[6] = Drug level in rat hepatocytes treated with 4-(azetidin-1-yl)-7-methyl-5-(1-methyl-5-(5-(trifluoromethyl)pyridin-2-yl)-1H-pyrazol-4-yl)imidazo[1,5-f][1,2,4]triazine at 1 to 50 uM after 1 hr by LC-MS/MS analysis; assay type: ADME, cell-based, Hepatocyte; method in brief: as §1
[7] = Drug level in human hepatocytes treated with 4-(azetidin-1-yl)-7-methyl-5-(1-methyl-5-(5-(trifluoromethyl)pyridin-2-yl)-1H-pyrazol-4-yl)imidazo[1,5-f][1,2,4]triazine at 1 to 50 uM after 1 hr by LC-MS/MS analysis; assay type: ADME, cell-based, Hepatocyte; method in brief: as §1
[8] = 1-octanol/phosphate buffer solution partition coefficient, log D of the compound at pH 7.4 after 1 hr by LC-MS/MS method; assay type: physicochemical
Rattus norvegicus [9] = assay: Cardiotoxicity in rat at 5 to 250 mg/kg/day, po up to 15 days by microscopic method; assay type: toxicity, organism-based; conditions: in vivo, 360 h
Method in brief: (§2)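 Exploratory rat toxicity study, oral dosing at 5, 50 and 250 mg/kg/day for up to 15 days, with microscopic examination of heart and vasculature and measurement of plasma and brain exposure.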

Rattus norvegicus [10] = assay: Toxicity in rat assessed as effect on vasculature at 5 to 250 mg/kg/day, po up to 15 days by microscopic method; assay type: organism-based; conditions: in vivo, 360 h
Plasma = assay: Drug uptake in rat plasma at 5 to 250 mg/kg/day, po up to 15 days by microscopic method; assay type: ADME, organism-based; conditions: in vivo, 360 h; method in brief: as §2
Brain = assay: Drug uptake in rat brain at 5 to 250 mg/kg/day, po up to 15 days by microscopic method; assay type: ADME, organism-based; conditions: in vivo, 360 h; method in brief: as §2
Canis familiaris = assay: Cardiotoxicity in dog assessed as arteriopathy in arteries at >= 20 mg/kg/day, po for 14 days by microscopic method; assay type: toxicity, organism-based, Canis lupus familiaris; conditions: in vivo, 336 h
Rattus norvegicus [11] = organism: Rattus norvegicus
[12] = molecular target: cGMP-specific 3',5'-cyclic phosphodiesterase (Homo sapiens, UniProt O76074); assay: Inhibition of PDE5A1 (unknwon origin) using [3H]cGMP as substrate after 30 mins by SPA
human MDR1 = assay: Passive permeability from apical to basolateral side in MDCK cells expressing human MDR1; assay type: ADME, cell-based, Canis lupus familiaris; conditions: dog, read-out: permeability

Structure (SMILES): Cc1nc(-c2cnn(C)c2-c2ccc(C(F)(F)F)cn2)c2c(N3CC(O)C3)ncnn12
Drug metabolism (Liver [2]): Metabolite_Detected
Drug metabolism (Liver [3]): Metabolite_Detected
Drug metabolism (Liver [4]): Metabolite_Detected
Drug metabolism [5]: Metabolite_Detected
Drug metabolism [6]: Metabolite_Detected
Drug metabolism [7]: Metabolite_Detected

Structure (SMILES): CNc1ncnn2c(C)nc(-c3cnn(C)c3-c3ccc(C(F)(F)F)cn3)c12
logD at 1 h [8]: 1.8
CLint scaled [1]: 9.5 mL/min/kg
Activity (Rattus norvegicus [9]): Non-Toxic
Activity (Rattus norvegicus [10]): Non-Toxic
Drug uptake (Plasma): Active
Drug uptake (Brain): Active
Activity (Canis familiaris): Toxic

Structure (SMILES): CCCc1nn(C)c2c(=O)nc(-c3cc(S(=O)(=O)N4CCN(CC)CC4)ccc3OCC)[nH]c12
IC50 [12]: 8.9 nM

Structure (SMILES): Cc1nc(-c2cnn(C)c2-c2ccc(C(F)(F)F)cn2)c2c(NCCC(=O)O)ncnn12
Papp A→B (human MDR1): 1.1 ×10⁻⁶ cm/s
Drug metabolism (Liver [2]): Metabolite_Detected
Drug metabolism (Liver [3]): Metabolite_Detected
Drug metabolism (Liver [4]): Metabolite_Detected
Drug metabolism [5]: Metabolite_Detected
Drug metabolism [6]: Metabolite_Detected
Drug metabolism [7]: Metabolite_Detected

More lines, main results first:

CLint scaled [1]: 93 mL/min/kg
Structure (SMILES): Cc1nc(-c2cnn(C)c2-c2ccc(C(F)(F)F)cc2)c2c(N3CCC3)ncnn12

logD at 1 h [8]: 2.9
Structure (SMILES): Cn1ncc(-c2nn(C)c3ncnc(N4CCC4)c23)c1-c1ccc(C(F)(F)F)cc1
fIC50 (Rattus norvegicus [11]): 11 nM

logD at 1 h [8]: 2.8
CLint scaled [1]: 33 mL/min/kg
Structure (SMILES): CNc1ncnn2c(C)nc(-c3cnn(C)c3-c3ccc(C(F)(F)F)cc3)c12
Activity (Rattus norvegicus [9]): Toxic
Activity (Rattus norvegicus [10]): Toxic

logD at 1 h [8]: 1.7
CLint scaled [1]: 13 mL/min/kg
Structure (SMILES): Cc1nc(-c2cnn(C)c2-c2ccc(Cl)cn2)c2c(N3CCC3)ncnn12
Activity (Rattus norvegicus [9]): Toxic
Activity (Rattus norvegicus [10]): Toxic
